# Substitutions are numbered along the chain they refer to.
# Tested on: T1, OR4N2 A57V I76T
# T1 sequence (whole entry): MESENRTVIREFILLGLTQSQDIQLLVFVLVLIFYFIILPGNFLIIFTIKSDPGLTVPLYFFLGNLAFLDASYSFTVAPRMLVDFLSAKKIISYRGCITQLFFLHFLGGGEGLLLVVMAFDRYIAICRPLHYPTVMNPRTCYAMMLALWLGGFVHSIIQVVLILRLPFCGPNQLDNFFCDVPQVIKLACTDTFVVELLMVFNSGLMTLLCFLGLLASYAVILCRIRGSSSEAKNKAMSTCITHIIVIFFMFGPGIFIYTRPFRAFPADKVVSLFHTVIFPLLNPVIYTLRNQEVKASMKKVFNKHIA
# Conditions: stereoisomer not certain
# In short: (§1)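 Values were gathered from published papers (main text and supplementary material), with extra details requested from the original authors when needed, and checked for typos and inconsistencies. Each receptor–molecule pair is called responsive (active) if the original authors judged the measured signal statistically different from baseline, and non-responsive (inactive) otherwise. Assay methods varied by source, often transient mammalian cell-line luciferase assays. Recorded details include cell line, G-protein, co-transfected protein and tags.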
row,SMILES,odorant receptor agonist call
1,CCCCCCC=CCCC=O,inactive
2,CC1=C(O)C(=O)C(C)O1 (stereo unspecified),inactive
3,CC1=NC(C)C(C)S1 (stereo unspecified),inactive
4,CC1=C(O)C(=O)OC1C (stereo unspecified),inactive
5,CCC1OC(=O)C(O)=C1C (stereo unspecified),inactive
6,Cc1cnc(C)c(C)n1,inactive
7,CCCC(S)CCOC(C)=O (stereo unspecified),inactive
8,CCC1OC(C)=C(O)C1=O (stereo unspecified),inactive

# Tested on: T2, OR4N2 R260C F279L R290H
# T2 sequence (whole entry): T1 sequence (whole entry) with V57A, T76I, R260C, F279L, R290H
# Conditions: stereoisomer not certain
# In short: as §1
row,SMILES,odorant receptor agonist call
1,CCCCCCC=CCCC=O,inactive
2,CC1=C(O)C(=O)C(C)O1 (stereo unspecified),inactive
3,CC1=NC(C)C(C)S1 (stereo unspecified),inactive
4,CC1=C(O)C(=O)OC1C (stereo unspecified),inactive
5,CCC1OC(=O)C(O)=C1C (stereo unspecified),inactive
6,Cc1cnc(C)c(C)n1,inactive
7,CCCC(S)CCOC(C)=O (stereo unspecified),inactive
8,CCC1OC(C)=C(O)C1=O (stereo unspecified),inactive

# From the M2OR odorant receptor database
